{
  "source": "ChEMBL document CHEMBL1152519",
  "about": "“Synthesis, structural activity-relationships, and biological evaluation of novel amide-based allosteric binding site antagonists in NR1A/NR2B N-methyl-D-aspartate receptors” (Bioorg Med Chem, 2009)",
  "key": {"[1]": {"biological_target": "Glutamate receptor ionotropic, NMDA 1/NMDA 2B (Mus musculus, UniProt P35438+Q01097)", "sequence (Q01097 whole entry, other chains not shown)": "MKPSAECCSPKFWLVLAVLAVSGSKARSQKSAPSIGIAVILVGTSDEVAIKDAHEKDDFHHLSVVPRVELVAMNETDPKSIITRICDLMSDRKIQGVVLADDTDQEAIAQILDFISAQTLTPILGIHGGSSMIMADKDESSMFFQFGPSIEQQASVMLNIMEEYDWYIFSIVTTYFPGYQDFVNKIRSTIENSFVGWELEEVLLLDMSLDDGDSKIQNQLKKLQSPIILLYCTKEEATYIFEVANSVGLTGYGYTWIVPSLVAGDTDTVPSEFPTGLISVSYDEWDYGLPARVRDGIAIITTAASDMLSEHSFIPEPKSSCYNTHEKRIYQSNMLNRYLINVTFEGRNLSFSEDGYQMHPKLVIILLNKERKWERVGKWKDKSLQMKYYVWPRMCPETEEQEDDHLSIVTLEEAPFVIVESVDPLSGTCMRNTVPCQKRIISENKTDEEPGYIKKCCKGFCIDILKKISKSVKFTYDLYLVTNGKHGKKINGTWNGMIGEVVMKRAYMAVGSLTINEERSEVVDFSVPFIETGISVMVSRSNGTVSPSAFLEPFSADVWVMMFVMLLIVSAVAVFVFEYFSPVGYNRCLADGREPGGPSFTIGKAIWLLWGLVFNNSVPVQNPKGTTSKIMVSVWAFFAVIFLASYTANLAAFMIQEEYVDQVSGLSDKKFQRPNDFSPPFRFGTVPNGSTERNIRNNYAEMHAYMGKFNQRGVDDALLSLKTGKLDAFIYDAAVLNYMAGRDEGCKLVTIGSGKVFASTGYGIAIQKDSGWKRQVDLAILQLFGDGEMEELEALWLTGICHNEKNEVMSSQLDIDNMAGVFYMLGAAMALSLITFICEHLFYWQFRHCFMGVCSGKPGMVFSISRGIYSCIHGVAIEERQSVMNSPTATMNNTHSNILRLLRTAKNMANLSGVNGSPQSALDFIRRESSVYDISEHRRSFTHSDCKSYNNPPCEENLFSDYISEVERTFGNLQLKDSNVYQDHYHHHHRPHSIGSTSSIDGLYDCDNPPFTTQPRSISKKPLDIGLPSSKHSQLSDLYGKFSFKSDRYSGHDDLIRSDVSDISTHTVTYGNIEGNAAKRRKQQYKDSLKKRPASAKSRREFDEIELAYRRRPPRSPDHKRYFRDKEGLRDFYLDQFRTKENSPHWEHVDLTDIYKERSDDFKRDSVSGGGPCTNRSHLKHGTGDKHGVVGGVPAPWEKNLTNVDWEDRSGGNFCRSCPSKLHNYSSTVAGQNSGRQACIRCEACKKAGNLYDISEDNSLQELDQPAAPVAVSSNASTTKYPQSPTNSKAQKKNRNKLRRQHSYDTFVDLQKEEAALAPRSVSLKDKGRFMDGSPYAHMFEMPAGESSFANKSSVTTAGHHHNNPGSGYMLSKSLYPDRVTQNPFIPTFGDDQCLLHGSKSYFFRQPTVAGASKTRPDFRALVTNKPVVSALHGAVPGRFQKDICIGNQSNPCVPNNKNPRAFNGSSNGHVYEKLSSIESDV", "assay": "Antagonist activity at mouse recombinant NR1/NR2B receptor expressed in frog oocytes assessed as inhibition of glutamate/glycine-induced current by two electrode voltage clamp method", "format": "functional, cell-based, Oocyte", "how_it_was_run": "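Xenopus oocytes injected with 3–5 ng NR1 and 7–10 ng NR2 cRNA, kept in Barth's solution at 15 °C, recorded 2–7 d later at 23 °C under two-electrode voltage clamp at −40 mV. Bath was 90 NaCl, 1 KCl, 10 HEPES, 0.5 BaCl2 (mM), pH 7.4/7.6, plus 10 μM EDTA. Glutamate (50–100 μM) plus glycine 30 μM was applied, then 5–8 inhibitor concentrations. Leak-corrected; n = 11 oocytes from 2 frogs.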"}, "[2]": {"biological_target": "Glutamate receptor 1 (Rattus norvegicus) (UniProt P19490)", "sequence (P19490 whole entry)": "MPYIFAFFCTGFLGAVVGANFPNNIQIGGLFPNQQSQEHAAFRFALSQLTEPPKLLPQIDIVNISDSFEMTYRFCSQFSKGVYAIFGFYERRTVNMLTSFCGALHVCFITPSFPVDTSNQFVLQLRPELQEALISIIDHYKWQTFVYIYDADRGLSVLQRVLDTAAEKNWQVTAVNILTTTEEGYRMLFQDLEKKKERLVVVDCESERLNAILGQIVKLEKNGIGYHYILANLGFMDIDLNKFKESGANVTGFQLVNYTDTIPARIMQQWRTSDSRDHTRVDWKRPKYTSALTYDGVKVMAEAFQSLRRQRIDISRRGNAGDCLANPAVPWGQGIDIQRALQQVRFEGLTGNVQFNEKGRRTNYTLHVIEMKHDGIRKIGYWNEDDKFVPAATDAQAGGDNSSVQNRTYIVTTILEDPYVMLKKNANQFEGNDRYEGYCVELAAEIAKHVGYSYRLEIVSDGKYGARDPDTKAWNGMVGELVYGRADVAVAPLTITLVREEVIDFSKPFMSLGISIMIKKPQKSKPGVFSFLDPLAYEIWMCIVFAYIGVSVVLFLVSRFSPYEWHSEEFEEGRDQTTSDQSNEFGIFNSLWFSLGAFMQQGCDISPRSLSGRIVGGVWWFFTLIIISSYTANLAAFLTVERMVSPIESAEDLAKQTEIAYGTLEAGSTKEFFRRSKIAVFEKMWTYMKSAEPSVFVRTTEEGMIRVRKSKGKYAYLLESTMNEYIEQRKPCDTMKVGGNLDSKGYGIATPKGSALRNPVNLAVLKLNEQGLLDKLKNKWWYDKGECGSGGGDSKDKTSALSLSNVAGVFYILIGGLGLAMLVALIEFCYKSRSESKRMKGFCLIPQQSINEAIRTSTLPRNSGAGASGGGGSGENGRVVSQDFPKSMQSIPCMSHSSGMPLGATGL", "assay": "Antagonist activity at rat recombinant GluR1 expressed in Xenopus laevis oocytes assessed as inhibition of glutamate-induced current at 3 uM by two electrode voltage clamp method", "format": "functional, cell-based", "conditions": "Oocyte", "how_it_was_run": "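GluR1 homomers expressed from 5–10 ng cRNA in Xenopus oocytes. Clamped at −40 mV. Currents evoked by 100 μM glutamate with 3 μM compound, expressed as % of control without compound. Mean ± SEM, 4–10 oocytes; paired t-test.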"}, "Rattus norvegicus [3]": {"species_on_record": "Rattus norvegicus", "assay": "Inhibition of voltage-gated potassium channel in Sprague-Dawley rat cortical neuron at 3 uM by whole cell patch clamp technique"}, "Oocyte": {"system": "Oocyte", "assay": "Antagonist activity at rat NR1/NR2B receptor deltaATD mutant expressed in Xenopus laevis oocytes assessed as inhibition of glutamate/glycine-induced current at 0.01 to 100 uM by two electrode voltage clamp method", "format": "functional, cell-based", "how_it_was_run": "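Oocytes express NR1/NR2B amino-terminal-domain mutants (mouse D101A point mutant; rat ATD deletion). Concentration–effect curves were recorded by two-electrode voltage clamp at −40 mV and 23 °C, with 50 μM glutamate plus 30 μM glycine. Each step is compound plus agonists, expressed relative to agonists alone.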"}, "Rattus norvegicus [4]": {"species_on_record": "Rattus norvegicus", "assay": "Inhibition of voltage-gated sodium channel in Sprague-Dawley rat cortical neuron at 3 uM by whole cell patch clamp technique"}, "[5]": {"biological_target": "Glutamate receptor ionotropic, NMDA 2B (Rattus norvegicus, UniProt Q00960)", "assay": "Displacement of [3H]ifenprodil form NR2B receptor in Wistar rat cerebral cortex membrane", "format": "tissue-based"}, "[6]": {"biological_target": "T1, Glutamate NMDA receptor; Grin1/Grin2b (Rattus norvegicus) (UniProt P35439+Q00960)", "assay": "Antagonist activity at rat recombinant NR1/NR2B receptor expressed in Xenopus laevis oocytes assessed as inhibition of glutamate/glycine-induced current at 3 uM by two electrode voltage clamp method relative to control", "format": "functional, cell-based", "conditions": "Oocyte", "how_it_was_run": "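Xenopus oocytes injected with NR1-1a (3–5 ng) plus NR2A, 2B, 2C or 2D cRNA (7–10 ng), kept at 15 °C. Voltage clamp at −40 mV. Responses to 50 μM glutamate + 30 μM glycine with 3 μM compound, as % of response without compound. NR2A oocytes pre-loaded with 50 μM BAPTA-AM. Mean ± SEM, 4–10 oocytes; paired t-test.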"}, "[7]": {"biological_target": "T1, Glutamate NMDA receptor; Grin1/Grin2b (Rattus norvegicus)", "assay": "Antagonist activity at rat recombinant NR1/NR2B receptor expressed in Xenopus laevis oocytes assessed as voltage-independent inhibition of glutamate/glycine-induced current at 0.054 uM by two electrode voltage clamp method", "format": "functional, cell-based", "conditions": "Oocyte", "how_it_was_run": "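Rat NR1/NR2B oocytes were voltage clamped and the current–voltage relation recorded for 50 μM glutamate plus 30 μM glycine, with and without 0.054 μM compound coapplied; n = 5.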"}, "MDCK": {"system": "MDCK", "assay": "Apparent permeability from basolateral to apical side of MDR1-expressing MDCK cells at 5 uM after 2 hrs by LC-MS/MS analysis", "format": "ADME, cell-based, Canis lupus familiaris", "conditions": "dog", "how_it_was_run": "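MDR1-MDCK monolayers grown 7–11 days on Transwells. Compound at 5 μM in HBSS pH 7.4 (final DMSO ≤1%) added apically (A–B) or basally (B–A). Incubated 2 h at 37 °C; both compartments quantified by LC–MS/MS against a >4-point calibration. Papp given in ×10−6 cm/s; efflux ratio = B–A/A–B. Duplicates.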"}, "[8]": {"biological_target": "Glutamate NMDA receptor; Grin1/Grin2c (Rattus norvegicus, UniProt P35439+Q00961)", "sequence (Q00961 whole entry, other chains not shown, the tested form may be a part)": "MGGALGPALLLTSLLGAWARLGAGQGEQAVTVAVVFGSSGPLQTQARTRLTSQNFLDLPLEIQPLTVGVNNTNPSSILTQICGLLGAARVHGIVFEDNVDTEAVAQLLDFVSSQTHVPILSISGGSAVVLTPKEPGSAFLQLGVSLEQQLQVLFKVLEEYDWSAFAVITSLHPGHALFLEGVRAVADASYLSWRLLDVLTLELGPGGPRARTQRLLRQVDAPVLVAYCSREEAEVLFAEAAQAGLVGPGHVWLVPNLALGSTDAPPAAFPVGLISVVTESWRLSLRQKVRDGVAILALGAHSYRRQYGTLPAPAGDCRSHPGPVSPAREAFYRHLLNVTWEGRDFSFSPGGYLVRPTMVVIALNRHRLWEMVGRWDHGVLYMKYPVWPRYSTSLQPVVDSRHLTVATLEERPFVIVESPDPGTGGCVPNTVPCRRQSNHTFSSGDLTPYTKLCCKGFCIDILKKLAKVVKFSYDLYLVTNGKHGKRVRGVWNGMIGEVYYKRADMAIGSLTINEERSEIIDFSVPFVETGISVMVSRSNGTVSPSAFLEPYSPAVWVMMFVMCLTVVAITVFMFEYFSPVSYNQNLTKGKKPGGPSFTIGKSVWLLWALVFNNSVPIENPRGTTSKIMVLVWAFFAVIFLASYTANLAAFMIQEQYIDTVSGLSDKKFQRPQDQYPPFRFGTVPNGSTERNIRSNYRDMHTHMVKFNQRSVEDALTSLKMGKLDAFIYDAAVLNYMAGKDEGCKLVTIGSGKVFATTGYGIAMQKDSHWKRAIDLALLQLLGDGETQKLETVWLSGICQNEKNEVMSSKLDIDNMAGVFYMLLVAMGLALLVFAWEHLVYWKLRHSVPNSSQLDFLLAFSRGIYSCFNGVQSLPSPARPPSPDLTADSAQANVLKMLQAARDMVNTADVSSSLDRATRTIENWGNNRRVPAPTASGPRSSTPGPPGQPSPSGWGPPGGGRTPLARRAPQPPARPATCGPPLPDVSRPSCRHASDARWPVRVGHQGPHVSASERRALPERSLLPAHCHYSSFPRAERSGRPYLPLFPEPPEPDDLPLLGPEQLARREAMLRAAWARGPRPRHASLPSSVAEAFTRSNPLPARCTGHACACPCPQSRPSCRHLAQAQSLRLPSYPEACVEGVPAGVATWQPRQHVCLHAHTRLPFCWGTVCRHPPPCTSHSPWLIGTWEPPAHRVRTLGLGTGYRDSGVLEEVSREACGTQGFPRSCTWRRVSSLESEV", "assay": "Antagonist activity at rat recombinant NR1/NR2C receptor expressed in Xenopus laevis oocytes assessed as inhibition of glutamate/glycine-induced current by two electrode voltage clamp method", "format": "functional, cell-based, Oocyte", "how_it_was_run": "(§1)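 Xenopus oocytes expressing NR1/NR2 (wild type or amino terminal domain deletion mutant) recorded by TEVC at −40 mV, room temperature, pH 7.4–7.6, with EDTA 10 μM. Maximal glutamate/glycine applied alone, then with 5–8 successive compound concentrations. Leak-corrected; responses under 50 nA excluded. IC50 from fitted composite curve. NR1/NR2A oocytes were pre-incubated in 50 μM BAPTA-AM.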"}, "[9]": {"biological_target": "Ionotropic glutamate receptor NMDA 1/2D (Rattus norvegicus, UniProt P35439+Q62645)", "sequence (Q62645 whole entry, other chains not shown)": "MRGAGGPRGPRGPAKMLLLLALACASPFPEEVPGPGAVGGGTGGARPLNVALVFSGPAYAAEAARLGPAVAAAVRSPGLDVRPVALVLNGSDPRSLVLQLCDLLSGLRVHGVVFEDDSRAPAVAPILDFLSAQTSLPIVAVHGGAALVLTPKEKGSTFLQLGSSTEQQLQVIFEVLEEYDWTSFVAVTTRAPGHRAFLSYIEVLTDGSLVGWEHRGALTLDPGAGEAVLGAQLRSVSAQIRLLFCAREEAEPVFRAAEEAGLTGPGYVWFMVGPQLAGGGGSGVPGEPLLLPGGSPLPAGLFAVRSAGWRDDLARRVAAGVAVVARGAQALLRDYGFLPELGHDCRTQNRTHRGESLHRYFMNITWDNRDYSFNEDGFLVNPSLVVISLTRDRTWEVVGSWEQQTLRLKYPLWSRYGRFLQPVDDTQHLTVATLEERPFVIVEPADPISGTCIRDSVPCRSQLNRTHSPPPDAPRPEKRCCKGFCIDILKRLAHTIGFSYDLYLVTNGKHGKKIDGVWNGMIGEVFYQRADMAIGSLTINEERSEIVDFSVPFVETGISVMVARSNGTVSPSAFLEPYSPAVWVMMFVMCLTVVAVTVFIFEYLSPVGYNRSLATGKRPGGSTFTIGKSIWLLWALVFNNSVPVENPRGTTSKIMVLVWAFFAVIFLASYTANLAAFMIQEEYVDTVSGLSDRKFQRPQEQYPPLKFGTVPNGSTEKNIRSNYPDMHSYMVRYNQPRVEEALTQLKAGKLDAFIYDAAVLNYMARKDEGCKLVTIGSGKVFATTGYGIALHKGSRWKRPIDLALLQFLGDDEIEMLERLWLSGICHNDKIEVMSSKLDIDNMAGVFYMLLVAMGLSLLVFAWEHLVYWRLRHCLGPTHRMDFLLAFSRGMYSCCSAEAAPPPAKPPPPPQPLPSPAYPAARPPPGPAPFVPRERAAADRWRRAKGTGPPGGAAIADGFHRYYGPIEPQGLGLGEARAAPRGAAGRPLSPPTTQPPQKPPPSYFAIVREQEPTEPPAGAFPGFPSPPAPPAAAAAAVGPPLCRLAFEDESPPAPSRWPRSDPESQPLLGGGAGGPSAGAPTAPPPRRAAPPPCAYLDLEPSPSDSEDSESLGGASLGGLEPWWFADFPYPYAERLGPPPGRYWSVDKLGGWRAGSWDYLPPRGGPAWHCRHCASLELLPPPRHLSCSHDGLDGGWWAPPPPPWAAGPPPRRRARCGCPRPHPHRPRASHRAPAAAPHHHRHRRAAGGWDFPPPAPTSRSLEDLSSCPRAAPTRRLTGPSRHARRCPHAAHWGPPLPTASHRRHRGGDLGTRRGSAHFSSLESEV", "assay": "Antagonist activity at rat recombinant NR1/NR2D receptor expressed in Xenopus laevis oocytes assessed as inhibition of glutamate/glycine-induced current by two electrode voltage clamp method", "format": "functional, cell-based, Oocyte", "how_it_was_run": "as §1"}, "[10]": {"biological_target": "T1, Glutamate NMDA receptor; Grin1/Grin2b (Rattus norvegicus)", "assay": "Antagonist activity at rat recombinant NR1/NR2B receptor expressed in Xenopus laevis oocytes assessed as noncompetitive inhibition of glutamate/glycine-induced current at 0.054 uM by two electrode voltage clamp method", "format": "functional, cell-based", "conditions": "Oocyte", "how_it_was_run": "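TEVC on rat NR1/NR2B oocytes at −40 mV. Inhibition by 0.054 μM compound measured while glutamate or glycine was raised 10-fold above the control 50 μM glutamate/30 μM glycine. Response given as percent of control; n = 4.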"}},
  "note": "Calls of active or inactive are those of the source. The calls are words filed in the database; no cut-off is given here.",
  "data": [
    {"molecule": "CS(=O)(=O)Nc1ccc(OCC(=O)NCCNc2ccc(Cl)c(Cl)c2)cc1", "values": [
      {"measurement": "IC50", "setting": "[1]", "result": 0.036, "unit": "µM"},
      {"measurement": "inhibition", "setting": "[2]", "result": "inactive"},
      {"measurement": "inhibition", "setting": "Rattus norvegicus [3]", "result": "inactive"},
      {"measurement": "inhibition", "setting": "Oocyte", "result": "inactive"},
      {"measurement": "inhibition", "setting": "Rattus norvegicus [4]", "result": "inactive"},
      {"measurement": "Ki", "setting": "[5]", "result": 0.119, "unit": "µM"},
      {"measurement": "% response", "setting": "[6]", "result": 16, "unit": "%"},
      {"measurement": "inhibition", "setting": "[7]", "result": "Active"},
      {"measurement": "Papp", "setting": "MDCK", "result": 63.2, "unit": "×10⁻⁶ cm/s"},
      {"measurement": "IC50", "setting": "[8]", "result": 58, "unit": "µM"},
      {"measurement": "IC50", "setting": "[9]", "result": 107, "unit": "µM"},
      {"measurement": "inhibition", "setting": "[10]", "result": "Active"}
    ]}
  ]
}
